# Columns and labels:
# Type in all cases: functional
# [1] = Growth inhibition of human SF268 cells assessed as cell growth at 10 uM incubated for 48 hrs by sulforhodamine B assay relative to control; conditions: SF-268, 48 h, read-out: Activity
# Procedure, shortened: (§1)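 Run in the standard NCI 60-cell-line screen. Cells were exposed to drug for two days, and the read-out was sulforhodamine B staining. Compound was tested at a single final concentration of 10 µM in every line, and results are reported as growth percent.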
# MDA-MB-435 [2] = test: Growth inhibition of human MDA-MB-435 cells assessed as cell growth at 10 uM incubated for 48 hrs by sulforhodamine B assay relative to control; conditions: MDA-MB-435, 48 h, read-out: Activity; procedure, shortened: as §1
# [3] = Growth inhibition of human UO31 cells assessed as cell growth at 10 uM incubated for 48 hrs by sulforhodamine B assay relative to control; conditions: UO-31, 48 h, read-out: Activity
# Procedure, shortened: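 NCI 60-cell line standard protocol, one-dose screen: single final concentration 10 µM, 2-day drug exposure, sulforhodamine B (SRB) endpoint; read-out is growth percent relative to untreated control.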
# NCI/ADR-RES = test: Growth inhibition of human NCI/ADR-RES cells assessed as cell growth at 10 uM incubated for 48 hrs by sulforhodamine B assay relative to control; conditions: read-out: Activity; procedure, shortened: as §1
# MCF7 = test: Growth inhibition of human MCF7 cells assessed as cell growth at 10 uM incubated for 48 hrs by sulforhodamine B assay relative to control; conditions: MCF7, 48 h, read-out: Activity; procedure, shortened: as §1
# KM12 = test: Growth inhibition of human KM12 cells assessed as cell growth at 10 uM incubated for 48 hrs by sulforhodamine B assay relative to control; conditions: KM12, 48 h, read-out: Activity; procedure, shortened: as §1
# NCI-H322M = test: Growth inhibition of human NCI-H322M cells assessed as cell growth at 10 uM incubated for 48 hrs by sulforhodamine B assay relative to control; conditions: read-out: Activity; procedure, shortened: as §1
# [4] = Growth inhibition of human HOP62 cells assessed as cell growth at 10 uM incubated for 48 hrs by sulforhodamine B assay relative to control; conditions: HOP-62, 48 h, read-out: Activity; procedure, shortened: as §1
# [5] = Growth inhibition of human IGROV1 cells assessed as cell growth at 10 uM incubated for 48 hrs by sulforhodamine B assay relative to control; conditions: IGROV-1, 48 h, read-out: Activity; procedure, shortened: as §1
# [6] = Growth inhibition of human HL-60(TB) cells assessed as cell growth at 10 uM incubated for 48 hrs by sulforhodamine B assay relative to control; conditions: HL-60, 48 h, read-out: Activity
# Procedure, shortened: (§2)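 Single-dose screen in the NCI 60-cell-line panel at one final concentration of 10 µM. Two-day drug exposure with a sulforhodamine B endpoint. Values are growth percent for each cell line.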
# NCI-H522 = test: Growth inhibition of human NCI-H522 cells assessed as cell growth at 10 uM incubated for 48 hrs by sulforhodamine B assay relative to control; conditions: NCI-H522, 48 h, read-out: Activity; procedure, shortened: as §1
# [7] = Growth inhibition of human Hs 578T cells assessed as cell growth at 10 uM incubated for 48 hrs by sulforhodamine B assay relative to control; conditions: read-out: Activity
# [8] = Growth inhibition of human OVCAR8 cells assessed as cell growth at 10 uM incubated for 48 hrs by sulforhodamine B assay relative to control; conditions: OVCAR-8, 48 h, read-out: Activity; procedure, shortened: as §1
# [9] = Growth inhibition of human SF539 cells assessed as cell growth at 10 uM incubated for 48 hrs by sulforhodamine B assay relative to control; conditions: SF-539, 48 h, read-out: Activity; procedure, shortened: as §2
# [10] = Growth inhibition of human RXF393 cells assessed as cell growth at 10 uM incubated for 48 hrs by sulforhodamine B assay relative to control; conditions: RXF 393, 48 h, read-out: Activity; procedure, shortened: as §1
# [11] = Growth inhibition of human SF295 cells incubated for 48 hrs by sulforhodamine B assay; conditions: SF-295, 48 h
# Procedure, shortened: (§3)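 NCI 60-cell-line panel, standard protocol. Cells exposed to compound for two days, growth read by sulforhodamine B staining. Tested at five 10-fold dilutions, top concentration 100 µM, to give dose-response curves.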
# [12] = Growth inhibition of human HOP62 cells incubated for 48 hrs by sulforhodamine B assay; conditions: HOP-62, 48 h; procedure, shortened: as §3
# K562 = test: Growth inhibition of human K562 cells incubated for 48 hrs by sulforhodamine B assay; conditions: K562, 48 h; procedure, shortened: as §3
# [13] = Growth inhibition of human OVCAR4 cells incubated for 48 hrs by sulforhodamine B assay; conditions: OVCAR-4, 48 h; procedure, shortened: as §3
# [14] = Growth inhibition of human UACC62 cells incubated for 48 hrs by sulforhodamine B assay; conditions: UACC-62, 48 h
# Procedure, shortened: (§4)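 Tested in the standard NCI 60-cell-line protocol with two-day drug exposure and a sulforhodamine B endpoint. Compounds were first screened at a single final concentration of 10 µM, reported as growth percent. They were then run as five 10-fold dilutions starting from a high concentration of 100 µM to give dose-response curves.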
# [15] = Growth inhibition of human HCT116 cells incubated for 48 hrs by sulforhodamine B assay; conditions: HCT-116, 48 h; procedure, shortened: as §3
# [16] = Growth inhibition of human LOXIMVI cells incubated for 48 hrs by sulforhodamine B assay; conditions: LOX IMVI; procedure, shortened: as §3
# SN12C = test: Growth inhibition of human SN12C cells incubated for 48 hrs by sulforhodamine B assay; procedure, shortened: as §4
# NCI-H460 = test: Growth inhibition of human NCI-H460 cells incubated for 48 hrs by sulforhodamine B assay; conditions: NCI-H460, 48 h; procedure, shortened: as §3
# NCI-H226 = test: Growth inhibition of human NCI-H226 cells incubated for 48 hrs by sulforhodamine B assay; conditions: NCI-H226, 48 h; procedure, shortened: as §3
# [17] = Growth inhibition of human Caki1 cells incubated for 48 hrs by sulforhodamine B assay; conditions: CAKI-1, 48 h; procedure, shortened: as §3
# [18] = Growth inhibition of human OVCAR3 cells incubated for 48 hrs by sulforhodamine B assay; conditions: OVCAR-3, 48 h; procedure, shortened: as §3
# MDA-MB-435 [19] = test: Growth inhibition of human MDA-MB-435 cells incubated for 48 hrs by sulforhodamine B assay; conditions: MDA-MB-435, 48 h; procedure, shortened: as §3
# MDA-MB-468 = test: Growth inhibition of human MDA-MB-468 cells assessed as cell growth at 10 uM incubated for 48 hrs by sulforhodamine B assay relative to control; conditions: MDA-MB-468, 48 h, read-out: Activity; procedure, shortened: as §1
# [20] = read-out: pLC50 (the source's name) (converted)
smiles,measurement,setting,value
CC(C)[C@@]12C[C@@H](NC(=O)CF)[C@@](C)(O1)[C@@H]1CC[C@@H](C)[C@H]1[C@@H]2OC(=O)/C=C/c1ccccc1,growth at 10 µM,[1],97.7%
same,growth at 10 µM,MDA-MB-435 [2],106%
same,growth at 10 µM,[3],91.1%
same,growth at 10 µM,NCI/ADR-RES,98.5%
same,growth at 10 µM,MCF7,106%
same,growth at 10 µM,KM12,104%
same,growth at 10 µM,NCI-H322M,97.4%
same,growth at 10 µM,[4],90.8%
same,growth at 10 µM,[5],103%
same,growth at 10 µM,[6],105%
same,growth at 10 µM,NCI-H522,103%
same,growth at 10 µM,[7],92.6%
same,growth at 10 µM,[8],107%
same,growth at 10 µM,[9],87.9%
CC(C)[C@@]12C[C@@H](NC(=O)CO)[C@@](C)(O1)[C@@H]1CC[C@@H](C)[C@H]1[C@@H]2OC(=O)/C=C/C1CCCCC1,growth at 10 µM,[1],106%
same,growth at 10 µM,[10],95.4%
same,GI50,[11],> 44.7 µM
same,LC50 (concentration causing 50% net cell kill),[11],> 44.7 µM
same,TGI,[11]; read-out: pTGI (converted),> 44.7 µM
same,GI50,[12],> 44.7 µM
same,LC50,[12],> 44.7 µM
same,TGI,[12]; read-out: pTGI (converted),> 44.7 µM
same,GI50,K562,> 44.7 µM
same,CC50,K562; [20],> 44.7 µM
same,TGI,K562; read-out: pTGI (converted),> 44.7 µM
same,growth at 10 µM,MDA-MB-435 [2],102%
same,GI50,[13],> 44.7 µM
same,LC50 (concentration killing 50% of cells),[13],> 44.7 µM
same,TGI,[13]; read-out: pTGI (converted),> 44.7 µM
same,growth at 10 µM,[3],95.1%
same,GI50,[14],> 44.7 µM
same,"LC50 (lethal concentration, 50% net cell kill)",[14],> 44.7 µM
same,TGI,[14]; read-out: pTGI (converted),> 44.7 µM
same,growth at 10 µM,NCI/ADR-RES,94.8%
same,growth at 10 µM,MCF7,94%
same,GI50,[15],> 44.7 µM
same,LC50,[15],> 44.7 µM
same,TGI,[15]; read-out: pTGI (converted),> 44.7 µM
same,growth at 10 µM,KM12,104%
same,growth at 10 µM,NCI-H322M,97.7%
same,growth at 10 µM,[4],108%
same,growth at 10 µM,[5],103%
same,growth at 10 µM,[6],111%
same,GI50,[16],> 44.7 µM
same,LC50,[16],> 44.7 µM
same,TGI,[16]; read-out: pTGI (converted),> 44.7 µM
same,GI50,SN12C,> 44.7 µM
same,CC50,SN12C; [20],> 44.7 µM
same,TGI,SN12C; read-out: pTGI (converted),> 44.7 µM
same,GI50,NCI-H460,> 44.7 µM
same,CC50,NCI-H460; [20],> 44.7 µM
same,TGI,NCI-H460; read-out: pTGI (converted),> 44.7 µM
same,GI50,NCI-H226,> 44.7 µM
same,LC50,NCI-H226,> 44.7 µM
same,TGI,NCI-H226; read-out: pTGI (converted),> 44.7 µM
same,growth at 10 µM,NCI-H522,88.8%
same,GI50,[17],> 44.7 µM
same,LC50,[17],> 44.7 µM
same,TGI,[17]; read-out: pTGI (converted),> 44.7 µM
same,growth at 10 µM,[7],73%
same,GI50,[18],> 44.7 µM
same,LC50,[18],> 44.7 µM
same,TGI,[18]; read-out: pTGI (converted),> 44.7 µM
same,GI50,MDA-MB-435 [19],> 44.7 µM
same,LC50,MDA-MB-435 [19],> 44.7 µM
same,TGI,MDA-MB-435 [19]; read-out: pTGI (converted),> 44.7 µM
same,growth at 10 µM,[8],107%
same,growth at 10 µM,MDA-MB-468,97.5%
